# Results from ChEMBL document CHEMBL1138050, “Furan-2-ylmethylene thiazolidinediones as novel, potent, and selective inhibitors of phosphoinositide 3-kinase gamma” (J Med Chem, 2006).
# How the values were obtained:
# [1] = molecular target: Dual specificity mitogen-activated protein kinase kinase 7 (Homo sapiens) (UniProt O14733); assay: Residual activity at human MKK7-beta at 10 uM in presence of 10 uM ATP relative to control
# In short: (§1)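 Single-concentration counter-screen across a panel of 80 Ser/Thr and Tyr protein kinases. Compound was tested at 10 µM with ATP at 10 µM. Activity remaining in each kinase is expressed relative to control.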
# [2] = Dissociation constant, pKa of the compound; assay type: physicochemical
# In short: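 UV-metric titration under argon at 25 ± 0.5 °C. 10 mM DMSO stock diluted into 0.15 M KCl containing 60, 50, 40 or 30 wt% MeOH, with 0.25 mM KH2PO4. Brought to pH 11.0 with 0.5 M KOH, then titrated with 0.5 M HCl to pH 4, at most 0.15 pH unit per step. UV 200-500 nm recorded after each addition; Yasuda-Shedlovsky extrapolation to zero cosolvent.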
# [3] = molecular target: Tyrosine-protein kinase ABL2 (Mus musculus) (UniProt Q4JIM5); assay: Residual activity at mouse Arg at 10 uM in presence of 10 uM ATP relative to control; in short: as §1
# Chain of Tyrosine-protein kinase ABL2 (Mus musculus) (Q4JIM5 whole entry): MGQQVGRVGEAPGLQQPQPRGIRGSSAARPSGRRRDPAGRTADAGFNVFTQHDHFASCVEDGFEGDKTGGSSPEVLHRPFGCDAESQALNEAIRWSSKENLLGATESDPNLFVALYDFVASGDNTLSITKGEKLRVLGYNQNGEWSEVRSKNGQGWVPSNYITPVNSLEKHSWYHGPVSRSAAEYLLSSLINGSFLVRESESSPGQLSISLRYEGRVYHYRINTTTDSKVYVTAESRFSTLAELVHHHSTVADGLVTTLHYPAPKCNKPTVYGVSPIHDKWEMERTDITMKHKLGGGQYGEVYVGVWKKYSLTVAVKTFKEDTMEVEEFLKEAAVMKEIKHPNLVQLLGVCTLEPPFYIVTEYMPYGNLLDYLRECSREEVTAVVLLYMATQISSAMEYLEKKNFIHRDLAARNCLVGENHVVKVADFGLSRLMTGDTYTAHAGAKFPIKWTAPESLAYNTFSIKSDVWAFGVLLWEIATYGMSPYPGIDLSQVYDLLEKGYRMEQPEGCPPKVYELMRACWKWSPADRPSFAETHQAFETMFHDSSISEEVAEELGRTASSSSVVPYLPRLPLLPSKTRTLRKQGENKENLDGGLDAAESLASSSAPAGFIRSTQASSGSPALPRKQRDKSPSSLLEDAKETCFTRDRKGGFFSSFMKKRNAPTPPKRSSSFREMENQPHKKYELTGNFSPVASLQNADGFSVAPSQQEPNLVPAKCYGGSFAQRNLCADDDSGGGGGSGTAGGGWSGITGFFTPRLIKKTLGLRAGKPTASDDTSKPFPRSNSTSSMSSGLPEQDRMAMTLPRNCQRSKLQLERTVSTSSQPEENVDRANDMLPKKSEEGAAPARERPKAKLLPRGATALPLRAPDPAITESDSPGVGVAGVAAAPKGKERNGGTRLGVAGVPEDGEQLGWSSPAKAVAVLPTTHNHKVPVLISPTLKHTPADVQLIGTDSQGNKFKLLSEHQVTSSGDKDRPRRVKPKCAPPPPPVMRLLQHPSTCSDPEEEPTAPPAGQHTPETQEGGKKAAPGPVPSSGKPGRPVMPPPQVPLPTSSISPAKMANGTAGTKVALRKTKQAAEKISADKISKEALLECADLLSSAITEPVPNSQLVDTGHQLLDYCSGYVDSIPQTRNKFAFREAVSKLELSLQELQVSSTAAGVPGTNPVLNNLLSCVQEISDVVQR
# [4] = Metabolism in rat microsome after 1 hr; assay type: ADME; conditions: microsomes, read-out: Activity
# [5] = molecular target: Insulin-like growth factor 1 receptor (Homo sapiens) (UniProt P08069); assay: Residual activity at human IGF1R at 10 uM in presence of 10 uM ATP relative to control
# In short: (§2)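 Panel of Ser/Thr and Tyr protein kinases, each tested with 10 µM compound in the presence of 10 µM ATP; activity expressed relative to control.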
# [6] = molecular target: Protein kinase C gamma type (Homo sapiens) (UniProt P05129); assay: Residual activity at human PKCgamma at 10 uM in presence of 10 uM ATP relative to control; in short: as §1
# [7] = molecular target: MAP kinase-activated protein kinase 2 (Homo sapiens) (UniProt P49137); assay: Residual activity at human MAPKAPK2 at 10 uM in presence of 10 uM ATP relative to control; in short: as §1
# [8] = molecular target: Proto-oncogene tyrosine-protein kinase Src (Homo sapiens) (UniProt P12931); assay: Residual activity at human cSRC at 10 uM in presence of 10 uM ATP relative to control; in short: as §1
# Chain of Proto-oncogene tyrosine-protein kinase Src (Homo sapiens) (P12931 2-536 limits assumed): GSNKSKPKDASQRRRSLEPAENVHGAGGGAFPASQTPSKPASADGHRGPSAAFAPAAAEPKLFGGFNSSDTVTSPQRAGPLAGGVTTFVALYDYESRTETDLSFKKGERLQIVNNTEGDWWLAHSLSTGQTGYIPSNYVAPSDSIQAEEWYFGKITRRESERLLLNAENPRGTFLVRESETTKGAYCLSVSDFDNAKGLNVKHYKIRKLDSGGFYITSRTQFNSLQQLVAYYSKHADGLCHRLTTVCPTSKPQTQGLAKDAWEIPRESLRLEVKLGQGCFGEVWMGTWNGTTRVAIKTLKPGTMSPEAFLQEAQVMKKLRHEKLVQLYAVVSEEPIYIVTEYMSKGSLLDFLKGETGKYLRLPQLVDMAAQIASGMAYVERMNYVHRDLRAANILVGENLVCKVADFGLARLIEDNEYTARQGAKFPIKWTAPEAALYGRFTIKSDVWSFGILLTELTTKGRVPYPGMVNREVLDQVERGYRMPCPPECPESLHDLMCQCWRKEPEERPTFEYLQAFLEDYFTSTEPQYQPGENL
# [9] = molecular target: Mitogen-activated protein kinase 1 (Homo sapiens) (UniProt P28482); assay: Residual activity at human MAPK1 at 10 uM in presence of 10 uM ATP relative to control; in short: as §1
# [10] = molecular target: Dual specificity mitogen-activated protein kinase kinase 4 (Mus musculus) (UniProt P47809); assay: Residual activity at mouse MKK4 at 10 uM in presence of 10 uM ATP relative to control; in short: as §1
# THP-1 = assay: Inhibition of MCP1-induced chemotaxis of THP1 cells; assay type: functional, cell-based; conditions: Homo sapiens
# [11] = molecular target: Ribosomal protein S6 kinase beta-1 (Homo sapiens) (UniProt P23443); assay: Residual activity at human p70S6K at 10 uM in presence of 10 uM ATP relative to control; in short: as §1
# RAW264.7 = assay: Inhibition of C5a-mediated PKB/Akt phosphorylation in mouse Raw264 macrophage; assay type: functional, cell-based
# In short: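 Raw-264 murine macrophages starved 3 h in serum-free medium, pretreated 30 min with inhibitor or DMSO, then stimulated 5 min with 50 nM C5a. Phospho-Ser-473 Akt measured by ELISA. Concentration-response; IC50. Mean ± standard deviation of four independent experiments done in triplicate.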
# [12] = AUC in rat at 10 mg/kg, po; assay type: ADME, organism-based; design: dose 10 mg/kg, route oral; conditions: plasma
# In short: (§3)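 Rats given a single 10 mg/kg dose, intravenously or orally. The compound was given as its potassium salt, prepared with KOH in THF/water, for the in vivo work.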
# [13] = molecular target: Glycogen synthase kinase-3 beta (Homo sapiens) (UniProt P49841); assay: Residual activity at human GSK3-beta at 10 uM in presence of 10 uM ATP relative to control; in short: as §2
# Chain of Glycogen synthase kinase-3 beta (Homo sapiens) (P49841 whole entry, looked up): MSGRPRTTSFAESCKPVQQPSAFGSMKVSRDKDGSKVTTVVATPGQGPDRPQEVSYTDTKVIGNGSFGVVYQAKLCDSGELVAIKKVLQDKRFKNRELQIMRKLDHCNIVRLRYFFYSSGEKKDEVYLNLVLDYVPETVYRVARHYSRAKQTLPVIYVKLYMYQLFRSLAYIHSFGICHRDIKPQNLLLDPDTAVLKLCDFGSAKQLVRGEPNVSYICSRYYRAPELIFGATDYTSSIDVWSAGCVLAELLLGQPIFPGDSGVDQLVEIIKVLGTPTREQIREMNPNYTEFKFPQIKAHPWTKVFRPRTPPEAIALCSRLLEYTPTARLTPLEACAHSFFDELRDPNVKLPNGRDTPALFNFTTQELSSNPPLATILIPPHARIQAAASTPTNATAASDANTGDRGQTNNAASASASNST
# [14] = molecular target: cAMP-dependent protein kinase (PKA) (Homo sapiens) (UniProt P22694+P17612+P22612); assay: Residual activity at human PKA at 10 uM in presence of 10 uM ATP relative to control; assay type: protein assay; in short: as §1
# [15] = AUC in rat at 10 mg/kg, iv; assay type: ADME, organism-based; design: dose 10 mg/kg, route intravenous; conditions: plasma; in short: as §3
# [16] = Half life in rat at 10 mg/kg, po; assay type: ADME, organism-based; design: dose 10 mg/kg, route oral; conditions: in vivo; in short: as §3
# Rattus norvegicus = assay: Volume of distribution in rat at 10 mg/kg, iv; assay type: ADME, organism-based; design: dose 10 mg/kg, route intravenous; conditions: in vivo
# In short: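 Given to rats as a single 10 mg/kg intravenous dose of the potassium salt, run alongside a matching oral arm. Pharmacokinetic parameters derived were CL, AUC, Cmax, t1/2 and Vd.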
# [17] = Cmax in rat at 10 mg/kg, po; assay type: ADME, organism-based; design: dose 10 mg/kg, route oral; conditions: in vivo; in short: as §3
# [18] = molecular target: Phosphatidylinositol 4,5-bisphosphate 3-kinase catalytic subunit beta isoform (Homo sapiens, UniProt P42338); assay: Inhibition of human PI3Kbeta
# Chain of Phosphatidylinositol 4,5-bisphosphate 3-kinase catalytic subunit beta isoform (P42338 whole entry, canonical isoform): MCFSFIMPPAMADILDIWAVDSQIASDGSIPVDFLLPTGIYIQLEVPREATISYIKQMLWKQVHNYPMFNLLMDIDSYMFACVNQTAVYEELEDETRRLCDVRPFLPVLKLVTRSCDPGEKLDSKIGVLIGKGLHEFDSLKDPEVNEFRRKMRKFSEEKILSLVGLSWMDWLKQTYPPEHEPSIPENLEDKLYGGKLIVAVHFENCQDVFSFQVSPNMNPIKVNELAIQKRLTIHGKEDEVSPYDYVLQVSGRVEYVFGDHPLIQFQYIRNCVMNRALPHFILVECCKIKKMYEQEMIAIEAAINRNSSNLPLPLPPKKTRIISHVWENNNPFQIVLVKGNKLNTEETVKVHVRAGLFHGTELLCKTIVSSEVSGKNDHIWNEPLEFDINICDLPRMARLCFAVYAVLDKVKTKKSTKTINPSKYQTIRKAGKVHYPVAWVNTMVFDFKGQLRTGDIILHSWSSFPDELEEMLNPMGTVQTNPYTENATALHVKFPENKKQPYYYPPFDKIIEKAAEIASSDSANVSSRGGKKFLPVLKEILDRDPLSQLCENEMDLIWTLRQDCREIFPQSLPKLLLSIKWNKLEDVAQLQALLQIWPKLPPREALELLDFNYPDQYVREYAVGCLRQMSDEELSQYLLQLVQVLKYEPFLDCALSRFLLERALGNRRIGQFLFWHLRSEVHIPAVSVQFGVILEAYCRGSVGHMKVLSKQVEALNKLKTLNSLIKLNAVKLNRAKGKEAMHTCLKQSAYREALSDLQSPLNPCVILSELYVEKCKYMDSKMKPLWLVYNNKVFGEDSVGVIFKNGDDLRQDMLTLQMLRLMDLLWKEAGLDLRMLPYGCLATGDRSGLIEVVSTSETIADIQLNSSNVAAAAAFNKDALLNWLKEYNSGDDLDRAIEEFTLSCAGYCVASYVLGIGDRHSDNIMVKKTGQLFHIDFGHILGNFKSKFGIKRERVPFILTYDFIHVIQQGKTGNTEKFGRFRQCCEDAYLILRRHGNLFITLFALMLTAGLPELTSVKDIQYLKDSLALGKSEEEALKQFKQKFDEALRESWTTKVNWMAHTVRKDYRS
# [19] = molecular target: Tyrosine-protein kinase Blk (Mus musculus) (UniProt P16277); assay: Residual activity at mouse Blk at 10 uM in presence of 10 uM ATP relative to control; in short: as §1
# Chain of Tyrosine-protein kinase Blk (Mus musculus) (P16277 whole entry): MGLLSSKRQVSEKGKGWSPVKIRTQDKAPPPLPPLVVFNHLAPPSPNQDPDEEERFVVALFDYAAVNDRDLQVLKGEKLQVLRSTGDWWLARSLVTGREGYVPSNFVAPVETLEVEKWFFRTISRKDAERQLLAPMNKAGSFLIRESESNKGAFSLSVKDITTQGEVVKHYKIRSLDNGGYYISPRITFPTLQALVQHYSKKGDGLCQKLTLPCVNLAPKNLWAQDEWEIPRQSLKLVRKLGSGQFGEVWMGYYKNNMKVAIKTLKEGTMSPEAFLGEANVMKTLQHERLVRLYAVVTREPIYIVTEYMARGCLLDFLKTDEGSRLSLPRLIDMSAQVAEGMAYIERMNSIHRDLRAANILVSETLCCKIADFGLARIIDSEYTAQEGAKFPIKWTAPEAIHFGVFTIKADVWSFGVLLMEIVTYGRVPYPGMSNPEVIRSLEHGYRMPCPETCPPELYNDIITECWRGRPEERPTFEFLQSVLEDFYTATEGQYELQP
# [20] = molecular target: Mitogen-activated protein kinase 13 (Homo sapiens) (UniProt O15264); assay: Residual activity at human SAPK4 at 10 uM in presence of 10 uM ATP relative to control; in short: as §1
# Chain of Mitogen-activated protein kinase 13 (Homo sapiens) (O15264 whole entry): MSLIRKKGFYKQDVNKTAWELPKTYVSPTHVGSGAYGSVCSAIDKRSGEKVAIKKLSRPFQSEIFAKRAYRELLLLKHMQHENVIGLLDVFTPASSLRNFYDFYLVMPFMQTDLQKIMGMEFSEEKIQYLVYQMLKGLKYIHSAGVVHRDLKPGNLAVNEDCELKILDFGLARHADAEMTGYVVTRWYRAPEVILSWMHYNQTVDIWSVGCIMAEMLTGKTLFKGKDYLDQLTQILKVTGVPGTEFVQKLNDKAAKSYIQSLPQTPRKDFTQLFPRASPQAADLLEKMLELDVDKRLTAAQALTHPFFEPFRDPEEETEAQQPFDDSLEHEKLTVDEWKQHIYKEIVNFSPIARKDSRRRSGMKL
# [21] = molecular target: Serine/threonine-protein kinase D2 (Homo sapiens) (UniProt Q9BZL6); assay: Residual activity at human PKD2 at 10 uM in presence of 10 uM ATP relative to control; in short: as §1
# [22] = molecular target: MAP kinase-activated protein kinase 5 (Homo sapiens) (UniProt Q8IW41); assay: Residual activity at human PRAK at 10 uM in presence of 10 uM ATP relative to control; in short: as §1
# [23] = molecular target: Ribosomal protein S6 kinase alpha-5 (Homo sapiens) (UniProt O75582); assay: Residual activity at human MSK1 at 10 uM in presence of 10 uM ATP relative to control; in short: as §1
# [24] = molecular target: 3-phosphoinositide-dependent protein kinase 1 (Homo sapiens) (UniProt O15530); assay: Residual activity at human PDK1 at 10 uM in presence of 10 uM ATP relative to control; in short: as §1
# [25] = molecular target: RAF proto-oncogene serine/threonine-protein kinase (Homo sapiens) (UniProt P04049); assay: Residual activity at human c-RAF at 10 uM in presence of 10 uM ATP relative to control; in short: as §1
# [26] = molecular target: Mitogen-activated protein kinase 8 (Homo sapiens) (UniProt P45983); assay: Residual activity at human JNK1alpha1 at 10 uM in presence of 10 uM ATP relative to control; in short: as §1
# [27] = molecular target: Serine/threonine-protein kinase PAK 2 (Homo sapiens) (UniProt Q13177); assay: Residual activity at human PAK2 at 10 uM in presence of 10 uM ATP relative to control; in short: as §1
# [28] = molecular target: Receptor-type tyrosine-protein kinase FLT3 (Homo sapiens) (UniProt P36888); assay: Residual activity at human Flt3 at 10 uM in presence of 10 uM ATP relative to control; in short: as §2
# Chain of Receptor-type tyrosine-protein kinase FLT3 (Homo sapiens) (P36888 whole entry): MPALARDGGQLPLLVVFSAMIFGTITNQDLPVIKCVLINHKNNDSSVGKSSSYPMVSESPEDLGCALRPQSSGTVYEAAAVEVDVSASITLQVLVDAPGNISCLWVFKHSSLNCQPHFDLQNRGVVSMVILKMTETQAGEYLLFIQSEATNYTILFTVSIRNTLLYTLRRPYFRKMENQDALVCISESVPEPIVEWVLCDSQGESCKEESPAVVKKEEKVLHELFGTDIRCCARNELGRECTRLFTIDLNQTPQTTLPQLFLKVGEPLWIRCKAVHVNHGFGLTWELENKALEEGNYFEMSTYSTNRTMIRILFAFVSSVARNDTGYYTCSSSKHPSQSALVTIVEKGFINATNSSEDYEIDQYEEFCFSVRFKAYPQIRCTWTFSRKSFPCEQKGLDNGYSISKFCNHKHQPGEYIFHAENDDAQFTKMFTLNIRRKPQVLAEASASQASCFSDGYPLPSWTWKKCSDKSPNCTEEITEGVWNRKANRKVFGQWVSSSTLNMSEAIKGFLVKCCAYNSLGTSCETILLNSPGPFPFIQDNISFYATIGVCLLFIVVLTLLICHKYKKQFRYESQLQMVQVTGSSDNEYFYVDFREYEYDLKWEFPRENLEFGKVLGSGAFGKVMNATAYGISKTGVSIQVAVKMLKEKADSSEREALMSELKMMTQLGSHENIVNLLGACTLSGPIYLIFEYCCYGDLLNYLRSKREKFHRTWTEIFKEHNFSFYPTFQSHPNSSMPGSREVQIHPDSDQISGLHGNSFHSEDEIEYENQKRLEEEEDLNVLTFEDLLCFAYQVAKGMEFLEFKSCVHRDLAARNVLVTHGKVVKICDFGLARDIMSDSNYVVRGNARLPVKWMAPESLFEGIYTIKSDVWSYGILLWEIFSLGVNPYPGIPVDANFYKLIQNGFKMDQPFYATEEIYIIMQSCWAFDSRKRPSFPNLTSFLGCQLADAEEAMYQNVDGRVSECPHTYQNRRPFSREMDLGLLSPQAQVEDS
# [29] = molecular target: RAC-alpha serine/threonine-protein kinase (Homo sapiens) (UniProt P31749); assay: Residual activity at human PKBalpha at 10 uM in presence of 10 uM ATP relative to control; in short: as §1
structure (smiles),measurement,setting,value
O=C1NC(=O)/C(=C/c2ccc(-c3ccc(F)cc3O)o2)S1,Activity,[1],2%
same,pKa,[2],8.4
same,Activity,[3],85%
same,metabolised at 1 h,[4],16%
same,Activity,[5],96%
same,Activity,[6],107%
same,Activity,[7],117%
same,Activity,[8],66%
same,Activity,[9],103%
same,Activity,[10],85%
same,IC50,THP-1,53 µM
same,Activity,[11],190%
same,IC50,RAW264.7,0.23 µM
same,AUC,[12],847 ng·h/mL
same,Activity,[13],84%
same,Activity,[14],89%
same,AUC,[15],4400 ng·h/mL
same,half-life,[16],1 h
same,Vdss,Rattus norvegicus,25.3 L/kg
same,Cmax,[17],309 ng/mL
same,IC50,[18],20 µM
same,Activity,[19],70%
same,Activity,[20],93%
same,Activity,[21],91%
same,Activity,[22],95%
same,Activity,[23],72%
same,Activity,[24],104%
same,Activity,[25],99%
same,Activity,[26],97%
same,Activity,[27],178%
same,Activity,[28],93%
same,Activity,[29],97%
